Laboratory results as given in ChEMBL document CHEMBL4049443, “Discovery of 2-[[2-Ethyl-6-[4-[2-(3-hydroxyazetidin-1-yl)-2-oxoethyl]piperazin-1-yl]-8-methylimidazo[1,2-a]pyridin-3-yl]methylamino]-4-(4-fluorophenyl)thiazole-5-carbonitrile (GLPG1690), a First-in-Class Autotaxin Inhibitor Undergoing Clinical Evaluation for the Treatment of Idiopathic Pulmonary …” (J Med Chem, 2017).
Activity calls are given as the source filed them.

Tests used:
Assay type in all cases: functional, organism-based
Mus musculus [1] = test: Anti-fibrotic activity in BML-induced pulmonary fibrosis C57BL/6 mouse model assessed as reduction in fibrosis with damage of pulmonary structure at 50 mg/kg, po administered bid with 7.5 hrs interval between 2 doses for 21 days relative to control
Method in brief: (§1)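 Male C57Bl/6 mice, 11 weeks at delivery, anesthetized and given intranasal bleomycin 30 μg/50 μL; PBS controls. Oral dosing twice daily, 7.5 h apart, 10 mL/kg, from challenge day for 21 days: test agent in PEG 200/0.5% MC, pirfenidone in 0.5% CMC, vehicle controls; 14−24 mice per group. Lungs stained by Mallory method, scored 1–5 (Matsuse-modified Ashcroft) as mean of 10 low-power fields; group median, Mann−Whitney.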

Mus musculus [2] = test: Anti-fibrotic activity in BML-induced pulmonary fibrosis C57BL/6 mouse model assessed as reduction in fibrous area with severe distortion of lung structure at 50 mg/kg, po administered bid with 7.5 hrs interval between 2 doses for 21 days relative to control; method in brief: as §1
Mus musculus [3] = test: Anti-fibrotic activity in BML-induced pulmonary fibrosis C57BL/6 mouse model assessed as reduction in fibrotic thickening of aveolar/bronchial walls at 50 mg/kg, po administered bid with 7.5 hrs interval between 2 doses for 21 days relative to control; method in brief: as §1

Measured: Activity

Cc1ccc(=O)n(-c2ccccc2)c1
active: Mus musculus [1] | Mus musculus [2] | Mus musculus [3]
